≈ marks a conversion by molar mass, not a printed value.
Tests used:
Type in all cases: functional
Streptococcus pneumoniae [1] = assay: Antibacterial activity against tetracycline-resistant Streptococcus pneumoniae isolate 160 harboring tet(M) gene by CLSI M07-A8 method
Procedure, shortened: (§1)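 MICs were determined by CLSI broth microdilution in freshly prepared cation-adjusted Mueller Hinton broth, kept at 4 °C before use. Defibrinated horse blood was added as appropriate. Runs met QC ranges for comparator antibiotics with ATCC quality control strains.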

Streptococcus pneumoniae [2] = assay: Antibacterial activity against Streptococcus pneumoniae ATCC 49619 by CLSI M07-A8 method
Escherichia coli [3] = assay: Antibacterial activity against tetracycline-resistant Escherichia coli isolate 155 harboring tet(A) gene by CLSI M07-A8 method
Procedure, shortened: as §1, with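 “appropriate. The highest concentration tested was 32 μg/mL.” for “appropriate.”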

Staphylococcus aureus [4] = assay: Antibacterial activity against tetracycline-resistant Staphylococcus aureus isolate 161 harboring tet(M) gene by CLSI M07-A8 method; procedure, shortened: as §1
Escherichia coli [5] = assay: Antibacterial activity against Escherichia coli ATCC 25922 by CLSI M07-A8 method
Staphylococcus aureus [6] = assay: Antibacterial activity against wild type Staphylococcus aureus Smith ATCC 13709 by CLSI M07-A8 method
Staphylococcus aureus [7] = assay: Antibacterial activity against tetracycline-resistant Staphylococcus aureus isolate 158 harboring tet(K) gene by CLSI M07-A8 method; procedure, shortened: as §1
Klebsiella pneumoniae = assay: Antibacterial activity against Klebsiella pneumoniae ATCC 13883 by CLSI M07-A8 method
Escherichia coli [8] = assay: Inhibition of protein synthesis in Escherichia coli S30 extract by coupled transcription/translation assay
Procedure, shortened: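 Coupled transcription/translation used an E. coli S30 extract with a firefly luciferase reporter. Compounds were diluted in water and tested as a three-point titration in duplicate. Reactions ran 1 h at 37 °C and were stopped on ice for 5 min, then luciferase substrate was added and luminescence read. Percent inhibition was calculated against uninhibited controls averaged per plate, and IC50 derived.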

Row | Structure (SMILES) | MIC (Streptococcus pneumoniae [1]) [µg/mL] | MIC (Streptococcus pneumoniae [2]) [µg/mL] | MIC (Escherichia coli [3]) [µg/mL] | MIC (Staphylococcus aureus [4]) [µg/mL] | MIC (Escherichia coli [5]) [µg/mL] | MIC (Staphylococcus aureus [6]) [µg/mL] | MIC (Staphylococcus aureus [7]) [µg/mL] | MIC (Klebsiella pneumoniae) [µg/mL] | IC50 (Escherichia coli [8]) [µg/mL]
1 | CCCc1nc(N(C)C)c2c(c1O)C(=O)C1=C(O)[C@]3(O)C(=O)C(C(N)=O)=C(O)[C@@H](N(C)C)[C@@H]3C[C@@H]1C2.Cl.Cl | 2 | 1 | > 32 | 2 | 16 | 1 | 1 | 16 | –
2 | CN(C)[C@@H]1C(O)=C(C(N)=O)C(=O)[C@@]2(O)C(O)=C3C(=O)c4c(O)cnc(F)c4C[C@H]3C[C@@H]12.Cl | 8 | 0.016 | > 32 | 8 | 0.25 | 0.063 | 8 | 0.5 | –
3 | CN(C)[C@@H]1C(O)=C(C(N)=O)C(=O)[C@@]2(O)C(O)=C3C(=O)c4c(O)cnc(Cl)c4C[C@H]3C[C@@H]12.Cl | 32 | 1 | > 32 | 32 | 2 | 1 | 32 | 4 | –
4 | CN(C)CC(C)(C)CNc1nc(F)c2c(c1O)C(=O)C1=C(O)[C@]3(O)C(=O)C(C(N)=O)=C(O)[C@@H](N(C)C)[C@@H]3C[C@@H]1C2.Cl | 1 | 0.5 | 8 | 2 | 1 | 1 | 0.5 | 2 | –
5 | CN(C)CCNc1nc(Cl)c2c(c1O)C(=O)C1=C(O)[C@]3(O)C(=O)C(C(N)=O)=C(O)[C@@H](N(C)C)[C@@H]3C[C@@H]1C2.Cl | 2 | 0.5 | 32 | 4 | 4 | 2 | 1 | 8 | –
6 | CN(C)[C@@H]1C(O)=C(C(N)=O)C(=O)[C@@]2(O)C(O)=C3C(=O)c4c(cnc(-c5ccccc5)c4O)C[C@H]3C[C@@H]12.Cl.Cl | 8 | 2 | > 32 | 8 | 16 | 4 | 16 | 32 | –
7 | CN(C)[C@@H]1C(O)=C(C(N)=O)C(=O)[C@@]2(O)C(O)=C3C(=O)c4c(O)cncc4C[C@H]3C[C@@H]12.Cl.Cl | 32 | 0.25 | > 32 | 32 | 0.5 | 1 | 16 | 1 | –
8 | CN(C)c1ccc(O)c2c1C[C@H]1C[C@H]3[C@H](N(C)C)C(O)=C(C(N)=O)C(=O)[C@@]3(O)C(O)=C1C2=O [MINOCYCLINE] | 8 (≈ 17.5 µM) | < 0.016 | 8 (≈ 17.5 µM) | 16 (≈ 35 µM) | 0.5 (≈ 1.09 µM) | 0.125 (≈ 0.273 µM) | 0.25 (≈ 0.546 µM) | – | –
9 | COCCNc1nc(Cl)c2c(c1O)C(=O)C1=C(O)[C@]3(O)C(=O)C(C(N)=O)=C(O)[C@@H](N(C)C)[C@@H]3C[C@@H]1C2.Cl.Cl.Cl | 4 | 0.063 | 32 | 4 | 1 | 0.031 | 1 | 4 | –
10 | CN(C)[C@@H]1C(O)=C(C(N)=O)C(=O)[C@@]2(O)C(O)=C3C(=O)c4c(O)cnc(-c5ccccc5)c4C[C@H]3C[C@@H]12.Cl.Cl | 4 | 0.031 | > 32 | 32 | 0.5 | 0.063 | 1 | 2 | –
11 | CN(C)c1cc(CNCC(C)(C)C)c(O)c2c1C[C@H]1C[C@H]3[C@H](N(C)C)C(O)=C(C(N)=O)C(=O)[C@@]3(O)C(O)=C1C2=O [OMADACYCLINE] | 0.125 (≈ 0.225 µM) | 0.031 (≈ 0.0557 µM) | 16 (≈ 28.7 µM) | 2 (≈ 3.59 µM) | 2 (≈ 3.59 µM) | 0.5 (≈ 0.898 µM) | 0.25 (≈ 0.449 µM) | 2 (≈ 3.59 µM) | –
12 | CCCNc1nc(Cl)c2c(c1O)C(=O)C1=C(O)[C@]3(O)C(=O)C(C(N)=O)=C(O)[C@@H](N(C)C)[C@@H]3C[C@@H]1C2.Cl.Cl.Cl | 4 | 0.25 | 16 | 1 | – | 0.063 | 0.5 | 8 | 5.3
13 | CC(C)CNc1nc(Cl)c2c(c1O)C(=O)C1=C(O)[C@]3(O)C(=O)C(C(N)=O)=C(O)[C@@H](N(C)C)[C@@H]3C[C@@H]1C2.Cl.Cl.Cl | 8 | 1 | > 32 | 1 | 16 | 0.5 | 0.5 | > 32 | –
14 | CCNc1nc(Cl)c2c(c1O)C(=O)C1=C(O)[C@]3(O)C(=O)C(C(N)=O)=C(O)[C@@H](N(C)C)[C@@H]3C[C@@H]1C2.Cl.Cl.Cl | 4 | 0.031 | 16 | 1 | 0.5 | 0.031 | 0.5 | 2 | –
15 | CC(C)CCNc1nc(Cl)c2c(c1O)C(=O)C1=C(O)[C@]3(O)C(=O)C(C(N)=O)=C(O)[C@@H](N(C)C)[C@@H]3C[C@@H]1C2.Cl.Cl.Cl | 32 | 8 | > 32 | 2 | > 32 | 0.25 | 0.25 | > 32 | –
16 | CN(C)[C@@H]1C(O)=C(C(N)=O)C(=O)[C@@]2(O)C(O)=C3C(=O)c4c(O)c(-c5ccccc5)nc(Cl)c4C[C@H]3C[C@@H]12.Cl | 8 | 8 | > 32 | 2 | > 32 | 1 | 1 | > 32 | –
17 | CN(C)[C@@H]1C(O)=C(C(N)=O)C(=O)[C@@]2(O)C(O)=C3C(=O)c4c(O)c(NCC(C)(C)CN5CCCC5)nc(Cl)c4C[C@H]3C[C@@H]12.Cl | 0.25 | 0.031 | 8 | 2 | 2 | 0.5 | 0.125 | 4 | –
18 | CC(C)Nc1nc(Cl)c2c(c1O)C(=O)C1=C(O)[C@]3(O)C(=O)C(C(N)=O)=C(O)[C@@H](N(C)C)[C@@H]3C[C@@H]1C2.Cl.Cl.Cl | 16 | 2 | > 32 | 4 | 32 | 1 | 2 | 32 | –
19 | Cc1ncc2c(c1O)C(=O)C1=C(O)[C@]3(O)C(=O)C(C(N)=O)=C(O)[C@@H](N(C)C)[C@@H]3C[C@@H]1C2.Cl.Cl | 16 | 1 | > 32 | 32 | 8 | 4 | 32 | 8 | –
20 | CCCc1nc(Cl)c2c(c1O)C(=O)C1=C(O)[C@]3(O)C(=O)C(C(N)=O)=C(O)[C@@H](N(C)C)[C@@H]3C[C@@H]1C2.Cl | 4 | 1 | > 32 | 4 | > 32 | 1 | 4 | 32 | –
21 | Cc1nc(Cl)c2c(c1O)C(=O)C1=C(O)[C@]3(O)C(=O)C(C(N)=O)=C(O)[C@@H](N(C)C)[C@@H]3C[C@@H]1C2.Cl | 8 | 0.5 | > 32 | 8 | 8 | 2 | 16 | 8 | –
22 | COc1ncc(O)c2c1C[C@H]1C[C@H]3[C@H](N(C)C)C(O)=C(C(N)=O)C(=O)[C@@]3(O)C(O)=C1C2=O.Cl.Cl | 16 | 0.063 | > 32 | 8 | 0.25 | 0.125 | 4 | 1 | –
23 | CC(C)OCCNc1nc(Cl)c2c(c1O)C(=O)C1=C(O)[C@]3(O)C(=O)C(C(N)=O)=C(O)[C@@H](N(C)C)[C@@H]3C[C@@H]1C2.Cl.Cl.Cl | 4 | 0.031 | > 32 | 2 | 8 | 0.5 | 0.25 | 16 | –
24 | Cc1ncc(O)c2c1C[C@H]1C[C@H]3[C@H](N(C)C)C(O)=C(C(N)=O)C(=O)[C@@]3(O)C(O)=C1C2=O.Cl.Cl | > 32 | 0.25 | > 32 | 32 | 1 | 1 | 0.5 | 1 | –
25 | CCCNc1nc(N(C)C)c2c(c1O)C(=O)C1=C(O)[C@]3(O)C(=O)C(C(N)=O)=C(O)[C@@H](N(C)C)[C@@H]3C[C@@H]1C2.Cl.Cl | > 32 | 8 | > 32 | > 32 | 32 | – | – | > 32 | 3.4
26 | CNc1nc(Cl)c2c(c1O)C(=O)C1=C(O)[C@]3(O)C(=O)C(C(N)=O)=C(O)[C@@H](N(C)C)[C@@H]3C[C@@H]1C2.Cl.Cl.Cl | 4 | 0.016 | 32 | 1 | 0.125 | 0.016 | 2 | 0.5 | –
